Data: ChEMBL document CHEMBL3580567 (J Med Chem, 2015)
Activity calls are given as the source filed them. No cut-off for these calls is given here.

Tests used:
[1] = molecular target: T1, Melatonin receptor type 1B (Homo sapiens) (UniProt P49286); assay: Agonist activity at human recombinant melatonin receptor-2 expressed in CHO cells assessed as decrease of cAMP level after 10 mins by HTRF assay relative to melatonin; type: functional, cell-based
T1 sequence (whole entry): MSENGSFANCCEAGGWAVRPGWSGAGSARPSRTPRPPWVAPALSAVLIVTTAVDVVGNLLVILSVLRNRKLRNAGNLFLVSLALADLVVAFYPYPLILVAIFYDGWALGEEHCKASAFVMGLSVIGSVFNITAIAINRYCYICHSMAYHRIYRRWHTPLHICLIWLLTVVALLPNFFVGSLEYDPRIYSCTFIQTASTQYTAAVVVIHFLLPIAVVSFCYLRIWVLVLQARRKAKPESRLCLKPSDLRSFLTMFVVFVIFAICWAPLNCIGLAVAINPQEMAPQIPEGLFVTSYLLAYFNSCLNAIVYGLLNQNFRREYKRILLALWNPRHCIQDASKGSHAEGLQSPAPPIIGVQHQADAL

[2] = Permeability of the compound at 100 ug/ml after 240 mins by PAMPA; type: physicochemical; conditions: 4 h
Procedure, shortened: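 For PAMPA-BBB, the filter was coated with porcine brain lipid in dodecane (20 mg/mL). Donor compound was 100 µg/mL in PBS:ethanol 70:30, pH 7.4, and the acceptor held PBS:ethanol 70:30. Plates were incubated 240 min at 25 °C. Acceptor concentration was read by UV-Vis at five wavelengths in four wells, over at least three runs. Eleven quality-control standards were included.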

[3] = molecular target: T2, Melatonin receptor type 1B (Homo sapiens, UniProt P49286); assay: Displacement of 2-[125I]-iodomelatonin from human melatonin receptor-2 transfected in CHO cell membranes after 120 mins
T2 sequence (P49286 whole entry): T1 sequence (whole entry)

[4] = molecular target: T3, Retinoic acid receptor alpha (Homo sapiens) (UniProt P10276); assay: Binding affinity to RARalpha (unknown origin) at 10 uM
T3 sequence (whole entry): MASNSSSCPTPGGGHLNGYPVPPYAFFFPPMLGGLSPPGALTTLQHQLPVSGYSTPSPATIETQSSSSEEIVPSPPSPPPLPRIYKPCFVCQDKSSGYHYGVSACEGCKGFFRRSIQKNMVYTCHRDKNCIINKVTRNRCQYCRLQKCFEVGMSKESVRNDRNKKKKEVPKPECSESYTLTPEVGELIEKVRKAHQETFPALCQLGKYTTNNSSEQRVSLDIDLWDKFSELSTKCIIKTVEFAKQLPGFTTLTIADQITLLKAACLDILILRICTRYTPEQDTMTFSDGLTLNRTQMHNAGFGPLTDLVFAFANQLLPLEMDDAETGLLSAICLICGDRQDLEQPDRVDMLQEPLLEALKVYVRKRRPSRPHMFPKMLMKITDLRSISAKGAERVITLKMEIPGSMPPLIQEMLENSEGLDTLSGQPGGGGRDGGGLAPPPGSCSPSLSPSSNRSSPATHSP

[5] = species: Homo sapiens; assay: Selectivity ratio of Ki for human melatonin receptor-1 to Ki for human melatonin receptor-2
[6] = molecular target: Melatonin receptor type 1A (Homo sapiens, UniProt P48039); assay: Agonist activity at human melatonin receptor-1 transfected in CHO cell membranes after 1 hr by GTPgammaS binding assay; type: functional
Melatonin receptor type 1A, sequence (P48039 whole entry): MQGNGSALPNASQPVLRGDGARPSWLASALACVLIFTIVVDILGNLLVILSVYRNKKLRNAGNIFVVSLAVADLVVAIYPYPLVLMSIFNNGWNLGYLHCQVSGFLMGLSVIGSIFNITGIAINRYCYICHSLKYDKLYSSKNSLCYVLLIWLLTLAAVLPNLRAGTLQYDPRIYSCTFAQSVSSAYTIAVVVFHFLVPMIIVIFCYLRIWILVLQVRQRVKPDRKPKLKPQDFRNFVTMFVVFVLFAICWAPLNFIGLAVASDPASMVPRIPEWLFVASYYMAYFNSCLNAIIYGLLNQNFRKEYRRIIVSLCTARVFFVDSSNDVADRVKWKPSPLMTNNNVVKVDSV

[7] = molecular target: T4, 5-hydroxytryptamine receptor 2C (Homo sapiens) (UniProt P28335); assay: Binding affinity to 5HT-2C receptor (unknown origin) at 10 uM
T4 sequence (whole entry): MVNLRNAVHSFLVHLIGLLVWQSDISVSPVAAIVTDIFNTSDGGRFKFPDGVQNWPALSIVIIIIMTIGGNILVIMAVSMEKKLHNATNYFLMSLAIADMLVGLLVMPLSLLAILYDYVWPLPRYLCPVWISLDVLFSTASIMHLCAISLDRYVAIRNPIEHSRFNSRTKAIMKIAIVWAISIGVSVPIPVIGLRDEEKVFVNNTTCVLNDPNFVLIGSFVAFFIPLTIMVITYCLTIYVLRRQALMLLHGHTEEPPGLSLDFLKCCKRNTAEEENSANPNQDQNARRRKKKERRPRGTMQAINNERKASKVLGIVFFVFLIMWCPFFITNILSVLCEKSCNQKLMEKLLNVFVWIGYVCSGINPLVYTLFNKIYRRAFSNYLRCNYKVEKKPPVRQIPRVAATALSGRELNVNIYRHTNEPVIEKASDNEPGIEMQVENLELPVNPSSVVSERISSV

- Emax [1]: 92%
- permeability [2]: permeable
- Ki [3]: 190 nM
- Activity [4]: inactive
- Ratio Ki [5]: 3.6
- EC50 [6]: 961 nM
- Activity [7]: inactive
Structure (SMILES): COc1ccc2[nH]cc(CCc3nnc(C)o3)c2c1
